Assay: Toxicity liver stage against HepG2, at 10uM
Format: cell-based
Set-up: test concentration 10 uM, cell line HepG2-A16-CD81EGFP
Settings: human, HepG2-A16-CD81EGFP cells; read-out: INHIBITION
Summary of the method: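 Uninfected HepG2-A16-CD81EGFP cells, 3 × 10^3 per well, 1536-well, plated on prespotted compound at 10 μM final, parasite-free screening media added to match infected plates; puromycin 10 μM positive, DMSO 0.5% negative; run in parallel with 48 h PbLuc assay at 37 °C, 5% CO2; viability by CellTiter-Glo luminescence, normalized to controls.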

SMILES | cytotoxicity at 10 µM [%]
O=C(Nc1ccc(Cl)cc1C(=O)NCCN1CCOCC1)c1ccco1 | -4.62
Cc1cccc(N2CCN(Cc3nc(CC4CC4)no3)CC2)n1 | -10.1
CC[C@H]1CN2CC[C@H]1C[C@@H]2CNC(=O)Nc1ccccc1 | -0.989
COc1ccc2nnc(CCCC(=O)NCCc3ccncc3)n2n1 | -10
CCOC(=O)c1sc(NC(=O)CN2C(=O)CCC2=O)c(C#N)c1C | -6.93
N#Cc1ccc(C(=O)N2CCC(Oc3ccc(C#N)cn3)CC2)cc1 | 7.92
Cc1noc(C2CCC3(CCN(C(=O)C4CCOCC4)CC3)O2)n1 (centres undefined) | 7.16
CSc1nc2cc(C)n(CC(=O)N3CCCC3)c2c(=O)n1CC(C)C | 3.64
CCCn1[nH]c(CNc2ccccc2)nc1=O | 9.98
O=C(CCn1ccc2ccc(F)cc21)/N=c1\[nH]nc(C2CCCO2)s1 (centres undefined) | -0.0308
Cc1c(C)n(-c2ccccn2)c2nc3c(c(N)c12)CCCCC3 | 6.1
Cc1c(Br)cnn1CCC(=O)N(C)Cc1c(Cl)cnn1C | -13.7
CCn1ccc(CNC(=O)c2cc(OC)cc(OC)c2)n1 | 8.66
CN(C)C(=O)CN1CCCC(c2nccnc2-c2cccc(Cl)c2)C1 (centres undefined) | 4.21
Cc1noc(C)c1-c1cccc(C2CCN(S(=O)(=O)N(C)C)CC2)n1 | 8.18
Cc1cnc(-c2nc(C3CCN(Cc4ccccc4Cl)CC3)no2)cn1 | -5.85
Cc1csc2c(C3CCN(C(=O)Cn4cncn4)CC3)nc(C)n12 | 6.28
COc1ccc(C2CNCCN2C(=O)c2nccc3ccccc23)cc1 (centres undefined) | 4.1
CNC(=O)C1(c2cnccn2)CCCN1C(=O)c1cccnc1OC (centres undefined) | -8.55
COCC(=O)N1CCN(c2cc(C)nc(C3CCCN3C(C)=O)c2)CC1 (centres undefined) | 1.86
O=C(COc1cccc(F)c1)N1C[C@@H](O)[C@H](N2CCOCC2)C1 | 6.02
COc1cc2nc3n(c(=O)c2cc1OC)CCN(C(=O)C(C)(C)C)CC3 | -13.5

SMILES | cytotoxicity at 10 µM [%]
OC1CCN(Cc2c(-c3ccco3)[nH]c3ncccc23)CC1 | -1.58
CCc1cc(C(=O)N2CCc3nc4c(C)csc4c(=O)n3CC2)on1 | -14.9
CN(c1ccncn1)C1CC2(CCN(C(=O)c3cncs3)C2)C1 (centres undefined) | -8.13
O=C(c1ccncc1)N1CCC(O)(Cn2ccc3ccncc32)CC1 | 1.93
COc1ccccc1-c1nc(C(=O)N2CCOCC2)n2ccncc12 | 11.9
CS(=O)(=O)N1CC2(CCN(C3CCCCC3)CC2)Cc2ccccc21 | 4.92
CC(=O)N1CCCN(Cc2ccon2)c2ccccc21 | 0.616
CCN(CC)S(=O)(=O)NC(C)C(=O)N(C)C (centres undefined) | 9.55
O=C(c1ccc2[nH]cnc2c1)N1CCC(COc2ccccn2)CC1 | -2.91
CC(C)(C(=O)NCCCc1nc2ccccc2[nH]1)n1cc(Cl)cn1 | 4.05
COCCOc1ccc(S(=O)(=O)Nc2cccnc2O)cc1C | 4.68
O=C(NC1CCCN(Cc2c(F)cccc2F)C1)c1cc[nH]n1 (centres undefined) | 5.72
CN(C)c1cc2c(nn1)CCN(C(=O)c1cc3c(s1)CCOC3)C2 | 2.35
O=C(c1cnc(NCC2CCCO2)c(Cl)c1)N1CCCCC1 (centres undefined) | 0.139
O=C1CSCN1CC(=O)N1CCCC1c1nc2ccccc2s1 (centres undefined) | -12.7
COc1ccc(C(CC(=O)O)NC(=O)c2cc(C)on2)cc1 (centres undefined) | 5.12
COc1cccc(S(=O)(=O)CCN2CCCC2c2ccc[nH]2)c1 (centres undefined) | -3.89
O=C(c1ccccc1F)N1CCN(CCCn2cncn2)CC1 | 2.99
Cc1cc(CC(=O)NCC(O)c2ccc(OC(F)F)cc2)n[nH]1 (centres undefined) | -0.988
CC1CCN(C(CNC(=O)Cn2cccn2)c2cccs2)CC1 (centres undefined) | -16
Cc1nc(CN2CCC(CNC(=O)NCCC3CCC3)CC2)oc1C | -0.5
Cc1ccn(-c2ccccc2NCc2cccnc2)n1 | 0.508

SMILES | cytotoxicity at 10 µM [%]
COCCCN(CCOC)C(=O)Nc1ccccc1-n1cccn1 | 1.51
CCn1cc(NC(=O)NC(CO)Cc2c[nH]c3ccccc23)cn1 (centres undefined) | -7.03
Cn1cnc2c1CCN(CCOc1ccc3c(c1)CCC(=O)N3)C2 | -4.48
Cc1cncc(C(=O)N2CCCCC2c2nc[nH]n2)c1 (centres undefined) | -0.229
Cn1c(CCNc2nccnc2C#N)nc2cc(Cl)ccc21 | -6
COCC(C)(CCO)NC(=O)Nc1cccc(Br)c1C (centres undefined) | 10.5
Cc1cc(NC(=O)NCC2(O)CCCC2)ccn1 | -6.36
Cc1nnnn1-c1cc(NCc2cc(C#N)ccc2F)ccc1F | 0.685
Cc1ccc(S(=O)(=O)N2CCN(Cc3ccncc3)CC2)c(Cl)c1 | -0.147
COc1cccc(C(=O)N2CCN(CC(O)c3ccccc3)CC2)c1 (centres undefined) | -46.7
O=C(N1CCC(O)(C(F)(F)F)C1)C1(c2ccc(Cl)cc2)CC1 (centres undefined) | 9.64
COc1ccccc1CC(=O)NC(CC(=O)O)c1ccc(F)cc1 (centres undefined) | -4.24
CCc1nc(CN2CCN(C(=O)COCc3ccccc3)CC2)no1 | 2.41
Cn1cnc(S(=O)(=O)N2CCN(Cc3ccco3)CC2)c1Cl | -3.85
COC[C@@]12CCC[C@@H]1CN(C(=O)COC1CCCC1)C2 | 4.35
CO[C@H]1CC[C@H]2[C@H]1OCCN2C(=O)CC1=CCCCC1 | 5.28
Cn1cc(C[C@H]2[C@H](N3CCOCC3)CCN2C(=O)c2ccoc2)cn1 | -81.5
O=C(CC(F)(F)F)N1CCc2onc(Cn3cccn3)c2C1 | 0.635
CS(=O)(=O)N[C@@H]1CCO[C@]2(CCN(C(=O)c3cnccn3)C2)C1 | 1.98
O=C(c1cn(CCN2CCCCC2)nn1)N1CCCCO1 | -4.55
Cc1nn(C)c2nc(N3CCNC(=O)C3Cc3ccccc3)sc12 (centres undefined) | -2.32
COc1ccc(/C=C/CN2CCCC3(C2)CN(C)C(=O)O3)cc1 (centres undefined) | -2.67

SMILES | cytotoxicity at 10 µM [%]
CCC[C@@H]1CN(C(=O)c2c(F)ccc(OC)c2F)C[C@H]1C(=O)O | 0.542
CCC(=O)N1CCN(S(=O)(=O)c2cccc(F)c2)[C@H]2CS(=O)(=O)C[C@H]21 | -52
Cc1ccc(OC[C@@H]2CNC[C@H](C(=O)NCC3CCCO3)C2)cn1 (some centres undefined) | -8.14
Cc1ncc(C)c(N2Cc3cnn(Cc4ccc(F)cc4)c3C2)n1 | 3.3
OC(CNc1ccncn1)CN1CCCCCC1 (centres undefined) | -0.271
N#Cc1cccc(N2CCOC3(CNCCOC3)C2)n1 (centres undefined) | 2.61
CC(C)c1nccc(CN2CCC(O)(CN3CCCCC3)C2)n1 (centres undefined) | -1.95
O=C(CC1=CSC2=NCCCN12)N1CCCCC1c1cccc(F)c1 (centres undefined) | -160
CC1(C)CN(Cc2c[nH]c(CC3CCCC3)n2)CC[C@]1(C)O | 2.74
CC(C)c1cc(N(C)Cc2cc(C3CC3)on2)n2nccc2n1 | 4.28
O=c1[nH]c(-c2ccncc2)nc2c1CCN(S(=O)(=O)N1CCCC1)C2 | 6.04
CO[C@@]1(C)C[C@@H](O)C12CCN(C(=O)C1(c3ccccc3F)CC1)CC2 | 3.47
CCc1nc(CCn2ccc3nc(OC)c(C#N)cc3c2=O)no1 | 3.57
NC1CCCN(C(=O)c2csc(-c3ccc(C(F)(F)F)cc3)n2)CC1 (centres undefined) | -15.1
Cc1nc(N)nc(C)c1Cc1nc(C2CC2)n[nH]1 | -9.44
Cc1nc(N[C@H]2COC[C@@H]2N2CCCC2)c2cnn(C)c2n1 | -1.42
COc1ccc(C(C(=O)O)N2CCCN(C3CCCCC3)CC2)cn1 (centres undefined) | 13.3
CCC(NC(=O)c1nn(C)cc1C(=O)O)c1ccc(C)cc1C (centres undefined) | -8.66
CCCn1cc2c(C(F)F)cc(SCC(=O)O)nc2n1 | -10.9
COc1ccc(-c2nonc2N)cc1 | -7.97
Cc1csc(N2CCN(CC(=O)N3CCCC3)CC2C)n1 (centres undefined) | -0.456
O=C(O)c1ccc(F)c(S(=O)(=O)N2CCOc3ccccc32)c1 | -4.28

SMILES | cytotoxicity at 10 µM [%]
CC(C)n1ccnc1CN1CCCN(C(=O)c2ncccc2O)CC1 | -3.45
COc1ccc(NC(=O)N2CCCCCC2c2ccncc2)cn1 (centres undefined) | 5.55
Cc1nn(C)c(Cl)c1C1CCCN1C(=O)c1ccc2c(c1)OCO2 (centres undefined) | -2.9
CC(C)(C)SCCCC(=O)N1CCC(Nc2cccnn2)CC1 | -8.26
CN1CCCc2cc(-c3cncn3CCNC3CCS(=O)(=O)C3)ccc21 (centres undefined) | -2.42
Cc1ccc(C(CCNCCCN(C)C)C2CCOC(C)(C)C2)cc1 (centres undefined) | -3.32
Cc1cccc(CN2CC[C@H]3OCC[C@@]3(C(=O)N3CCCO3)C2)n1 | 0.886
CC(C)CN1C(=O)C2(CCN(Cc3ccsc3)C2)c2ccccc21 (centres undefined) | 15.7
CC(C)Nc1ncnc2c1CCN(C(=O)c1ccccc1F)CC2 | -86.7
O=C(NCC1CC1)[C@H]1C[C@H]2OCC[C@H]2N(CCc2ccccc2)C1 | 3.86
c1cnc2c(c1)cc(C1CCOCC1)n2CCN1CCOCC1 | 0.487
CO[C@@H]1CCN(Cc2nccn2C)[C@H]1Cc1cccnc1 | -71.5
O=C(c1cnccn1)N1CCc2ncnc(-c3cccnc3)c2CC1 | -3.8
Cn1cc(CN2CCCC3(COCCN(c4cccnc4)C3)C2)cn1 (centres undefined) | -75.6
O=C(NCC1CC1)[C@@H]1CC[C@@H]2[C@@H](CCN2Cc2ccc(F)c(F)c2)O1 | 8.33
CCN1C[C@H]2[C@@H](C1)N(S(=O)(=O)c1ccccc1F)CC[C@H]2OC | -74.1
O=C1NC2(CCN(Cc3ccoc3)CC2)CC1c1ccncc1 (centres undefined) | 6.05
c1cnc(N2C[C@H]3CN(CC4CCOC4)C[C@H]3C2)nc1 (some centres undefined) | -5.09
Cc1ccc2c(n1)N(Cc1cccnc1)CCN(C(=O)C1CCC1)C2 | 13.7
CCc1ncnc2c1CCN(CCOC)CC2 | 5.19
O=C(Nc1ccccc1)N1C[C@@H]2CC[C@H]1CN(Cc1ccccc1)C2 | 1.93

— ChEMBL document CHEMBL4513216, “Probing the Open Global Health Chemical Diversity Library for Multistage-Active Starting Points for Next-Generation Antimalarials” (ACS Infect Dis, 2020)
